# According to the M2OR odorant receptor database:
# Target: UniProt Q9WVD9
# Conditions: stereoisomer not certain
# Outline: (§1)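 Each entry records the cell line, G-protein, co-transfected protein and tags used. Methods varied with the source, often transient luciferase assays in mammalian cell lines. A receptor–molecule pair is called responsive (active) if the original authors judged its signal statistically different from baseline and non-responsive (inactive) otherwise.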
# Chain of UniProt Q9WVD9 (Q9WVD9 as listed by the source): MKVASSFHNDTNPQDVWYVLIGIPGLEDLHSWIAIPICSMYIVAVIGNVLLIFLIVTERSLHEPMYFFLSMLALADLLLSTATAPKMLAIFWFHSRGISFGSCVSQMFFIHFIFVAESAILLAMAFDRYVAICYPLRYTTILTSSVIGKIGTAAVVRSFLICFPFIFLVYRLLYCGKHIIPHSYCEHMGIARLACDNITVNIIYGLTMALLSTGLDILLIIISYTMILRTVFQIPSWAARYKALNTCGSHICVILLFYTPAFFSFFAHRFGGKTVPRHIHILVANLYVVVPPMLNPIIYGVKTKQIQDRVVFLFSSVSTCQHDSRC
row,Structure (SMILES),odorant receptor agonist call
1,CCCCCCCO,inactive
2,CCCCCCCCCO,inactive
3,c1ccccc1,inactive
4,CCCCCC(=O)CC,inactive
5,O=C1Cc2ccccc2O1,inactive
6,CCCCC(C)=O,inactive
7,CCC(=O)O,inactive
8,CCCCCCCCCS,inactive
9,CCCCCCC(=O)[O-].[H+],active
10,CC12CCC(CC1=O)C2(C)C (centres undefined),inactive
11,CCCCCCCC(=O)[O-].[H+],inactive
12,CCCCCCCCO,inactive
13,CCOC(=O)C(C)C,inactive
14,CCCCOC(=O)C(C)OC(=O)CCC (centres undefined),inactive
15,CCCCC(=O)CC,inactive
16,CCCCCC1=C(C)CCC1=O,inactive
17,CC(=O)Oc1ccccc1,inactive
18,CC(=O)OCC=C(C)C,inactive
19,CCCCCCCCC(=O)O,inactive
20,CCCCOC=O,inactive
21,CCCCCCCCCC(=O)[O-].[H+],inactive
22,CCCCCCOC(C)=O,inactive

# Target: T1, UniProt Q9WVN5
# T1 sequence (whole entry): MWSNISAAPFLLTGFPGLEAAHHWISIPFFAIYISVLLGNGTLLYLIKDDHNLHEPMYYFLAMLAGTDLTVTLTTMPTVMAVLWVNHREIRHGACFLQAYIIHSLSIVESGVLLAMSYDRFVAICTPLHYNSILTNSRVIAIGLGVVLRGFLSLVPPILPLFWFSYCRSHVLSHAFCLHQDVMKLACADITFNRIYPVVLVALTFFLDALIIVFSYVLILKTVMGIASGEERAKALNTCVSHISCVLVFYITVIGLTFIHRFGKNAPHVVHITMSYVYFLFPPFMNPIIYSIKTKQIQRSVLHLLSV
# Conditions: stereoisomer not certain
# Outline: as §1
row,Structure (SMILES),odorant receptor agonist call
1,CCCCCCCO,inactive
2,CCCCCCCCCO,inactive
3,c1ccccc1,inactive
4,CCCCCC(=O)CC,inactive
5,O=C1Cc2ccccc2O1,active
6,CCCCC(C)=O,inactive
7,CCC(=O)O,inactive
8,CCCCCCCCCS,inactive
9,CCCCCCC(=O)[O-].[H+],active
10,CC12CCC(CC1=O)C2(C)C (centres undefined),inactive
11,CCCCCCCC(=O)[O-].[H+],inactive
12,CCCCCCCCO,inactive
13,CCOC(=O)C(C)C,inactive
14,CCCCOC(=O)C(C)OC(=O)CCC (centres undefined),inactive
15,CCCCC(=O)CC,inactive
16,CCCCCC1=C(C)CCC1=O,inactive
17,CC(=O)Oc1ccccc1,inactive
18,CC(=O)OCC=C(C)C,inactive
19,CCCCCCCCC(=O)O,inactive
20,CCCCOC=O,inactive
21,CCCCCCCCCC(=O)[O-].[H+],inactive
22,CCCCCCOC(C)=O,inactive
